Assay results from ChEMBL document CHEMBL1649139, “A novel gene, erm(41), confers inducible macrolide resistance to clinical isolates of Mycobacterium abscessus but is absent from Mycobacterium chelonae” (2009).
≈ marks a conversion by molar mass, not a printed value. Numbered stars: 1 amine (or outer) side, 2 acyl side, 3 side chain; on linkers, the order of the positions; unused ones are H or OH. Bridge positions count the residues as written; N and C are the ends. Square brackets hold non-standard residues; d marks the D form. Peptide text beside a SMILES is read from it. * marks the point of attachment. X1 = O=C1C[C@@H](C(=O)[*:2])N([*:1])C[C@H]1CS[C@@H]1CN2CCC1CC2; NMePhe(4-NMe2) = CN[C@@H](Cc1ccc(N(C)C)cc1)C(=O)O; Picolinoyl(3-OH) = O=C(c1ncccc1O)*; Phg = N[C@H](C(=O)O)c1ccccc1; dAbu = CC[C@@H](N)C(=O)O

Key:
Type in all cases: functional
[1] = tested on: Mycobacteroides abscessus; assay: Antimicrobial activity against Mycobacterium abscessus isolate MC879 on day 4 by broth microdilution method; conditions: isolate MC879, 96 h
[2] = tested on: Mycobacteroides abscessus; assay: Antimicrobial activity against Mycobacterium abscessus isolate MC1028 on day 4 by broth microdilution method; conditions: isolate MC1028, 96 h
[3] = tested on: Mycolicibacterium smegmatis; assay: Antimicrobial activity against Mycobacterium smegmatis transformed with erm allele Mycobacterium abscessus isolate MC879 by broth microdilution method
[4] = tested on: Mycolicibacterium smegmatis; assay: Antimicrobial activity against Mycobacterium smegmatis transformed with erm allele Mycobacterium abscessus isolate MC958 by broth microdilution method
[5] = tested on: Mycolicibacterium smegmatis; assay: Antimicrobial activity against Mycobacterium smegmatis transformed with erm allele Mycobacterium abscessus isolate MC719 by broth microdilution method
[6] = tested on: Mycolicibacterium smegmatis; assay: Antimicrobial activity against Mycobacterium smegmatis transformed with erm allele Mycobacterium abscessus isolate MC720 by broth microdilution method
[7] = tested on: Mycolicibacterium smegmatis; assay: Antimicrobial activity against Mycobacterium smegmatis transformed with erm allele Mycobacterium abscessus isolate MC879 preincubated with 2 ug/ml erythromycin for 20 to 24 hrs by broth microdilution method
[8] = tested on: Mycolicibacterium smegmatis; assay: Antimicrobial activity against Mycobacterium smegmatis transformed with erm allele Mycobacterium abscessus isolate MC958 preincubated with 2 ug/ml erythromycin for 20 to 24 hrs by broth microdilution method
[9] = tested on: Mycolicibacterium smegmatis; assay: Antimicrobial activity against Mycobacterium smegmatis transformed with erm allele Mycobacterium abscessus isolate MC719 preincubated with 2 ug/ml erythromycin for 20 to 24 hrs by broth microdilution method
[10] = tested on: Mycolicibacterium smegmatis; assay: Antimicrobial activity against Mycobacterium smegmatis transformed with erm allele Mycobacterium abscessus isolate MC720 preincubated with 2 ug/ml erythromycin for 20 to 24 hrs by broth microdilution method
[11] = tested on: Mycolicibacterium smegmatis; assay: Antimicrobial activity against Mycobacterium smegmatis transformed with erm allele Mycobacterium abscessus isolate MAB30 by broth microdilution method
[12] = tested on: Mycolicibacterium smegmatis; assay: Antimicrobial activity against Mycobacterium smegmatis transformed with erm allele Mycobacterium abscessus isolate MC1028 by broth microdilution method
[13] = tested on: Mycolicibacterium smegmatis; assay: Antimicrobial activity against Mycobacterium smegmatis transformed with erm allele Mycobacterium abscessus isolate MC1082 by broth microdilution method
[14] = tested on: Mycolicibacterium smegmatis; assay: Antimicrobial activity against Mycobacterium smegmatis transformed with erm allele Mycobacterium abscessus isolate MAB30 preincubated with 2 ug/ml erythromycin for 20 to 24 hrs by broth microdilution method
[15] = tested on: Mycolicibacterium smegmatis; assay: Antimicrobial activity against Mycobacterium smegmatis transformed with erm allele Mycobacterium abscessus isolate MC1028 preincubated with 2 ug/ml erythromycin for 20 to 24 hrs by broth microdilution method
[16] = tested on: Mycolicibacterium smegmatis; assay: Antimicrobial activity against Mycobacterium smegmatis transformed with erm allele Mycobacterium abscessus isolate MC1082 preincubated with 2 ug/ml erythromycin for 20 to 24 hrs by broth microdilution method
[17] = tested on: Mycobacteroides abscessus; assay: Antimicrobial activity against Mycobacterium abscessus isolate MC879 at day 7 by broth microdilution method; conditions: isolate MC879, 168 h
Outline: (§1)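 Clarithromycin MIC by broth microdilution following CLSI guidelines. Organisms were preincubated […], for 3 days before the assay. This allowed at least two generations, judged by the rise in turbidity. The MIC was read at the stated day, with incubation extended from day 3 to as long as 14 days.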

[18] = tested on: Mycobacteroides abscessus; assay: Antimicrobial activity against Mycobacterium abscessus isolate MC958 at day 7 by broth microdilution method; conditions: isolate MC958, 168 h; outline: as §1
[19] = tested on: Mycobacteroides abscessus; assay: Antimicrobial activity against Mycobacterium abscessus isolate MC1028 at day 7 by broth microdilution method; conditions: isolate MC1028, 168 h
Outline: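 Clarithromycin MIC by CLSI-conforming broth microdilution. Before testing, cultures were preincubated for 3 days, either in medium alone or in clarithromycin or erythromycin (tested range 0.01–1 μg/ml). Preincubation ran for at least two generations, judged by turbidity increase. Plates were read on day 3 and on extended incubation at days 5 to 14.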

[20] = tested on: Mycobacteroides abscessus; assay: Antimicrobial activity against Mycobacterium abscessus isolate MC879 at day 5 preincubated with 0.1 ug/ml for 3 days by broth microdilution method
Outline: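 To test inducible resistance, cultures were preincubated for 3 days in clarithromycin or erythromycin, within 0.01–1 μg/ml. The period was set so cultures passed at least two generations, judged by turbidity increase. Clarithromycin MIC was then determined by CLSI-conforming broth microdilution and read on the stated day, from day 3 up to 14.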

[21] = tested on: Mycolicibacterium smegmatis; assay: Antimicrobial activity against Mycobacterium smegmatis transformed with erm allele Mycobacterium abscessus isolate MC879-2 by broth microdilution method
[22] = tested on: Mycolicibacterium smegmatis; assay: Antimicrobial activity against Mycobacterium smegmatis transformed with erm allele Mycobacterium abscessus isolate MC879-2 preincubated with 2 ug/ml erythromycin for 20 to 24 hrs by broth microdilution method
[23] = tested on: Mycobacteroides abscessus; assay: Antimicrobial activity against Mycobacterium abscessus isolate MC958 on day 4 by broth microdilution method; conditions: isolate MC958, 96 h

| Structure (SMILES) | MIC [1] [µg/mL] | MIC [2] [µg/mL] | MIC [3] [µg/mL] | MIC [4] [µg/mL] | MIC [5] [µg/mL] | MIC [6] [µg/mL] | MIC [7] [µg/mL] | MIC [8] [µg/mL] | MIC [9] [µg/mL] | MIC [10] [µg/mL] | MIC [11] [µg/mL] | MIC [12] [µg/mL] | MIC [13] [µg/mL] | MIC [14] [µg/mL] | MIC [15] [µg/mL] | MIC [16] [µg/mL] | MIC [17] [µg/mL] | MIC [18] [µg/mL] | MIC [19] [µg/mL] | MIC [20] [µg/mL] | other results |
| --- | --- | --- | --- | --- | --- | --- | --- | --- | --- | --- | --- | --- | --- | --- | --- | --- | --- | --- | --- | --- | --- |
| CCC[C@@H]1C[C@@H](C(=O)N[C@@H]([C@H]2O[C@H](SC)[C@H](O)[C@@H](O)[C@H]2O)[C@H](C)Cl)N(C)C1 [CLINDAMYCIN] | 64 (≈ 151 µM) | 64 (≈ 151 µM) | 64 (≈ 151 µM) | 64 (≈ 151 µM) | 64 (≈ 151 µM) | 64 (≈ 151 µM) | > 512 | > 512 | > 512 | > 512 | 32 (≈ 75.3 µM) | 32 (≈ 75.3 µM) | 32 (≈ 75.3 µM) | 32 | 32 | 32 | > 256 | > 256 | > 256 | 64 (≈ 151 µM) |  |
| CC[C@H]1OC(=O)[C@H](C)[C@@H](O[C@H]2C[C@@](C)(OC)[C@@H](O)[C@H](C)O2)[C@H](C)[C@@H](O[C@@H]2O[C@H](C)C[C@H](N(C)C)[C@H]2O)[C@](C)(O)C[C@@H](C)C(=O)[C@H](C)[C@@H](O)[C@]1(C)O [ERYTHROMYCIN] |  |  | 32 (≈ 43.6 µM) | 32 (≈ 43.6 µM) | 32 (≈ 43.6 µM) | 32 (≈ 43.6 µM) | > 128 | > 128 | > 128 | > 128 | 4 (≈ 5.45 µM) | 4 (≈ 5.45 µM) | 4 (≈ 5.45 µM) | 4 | 4 | 4 |  |  |  |  | MIC [21]: 32 µg/mL (≈ 43.6 µM); MIC [22]: > 128 µg/mL |
| CC[C@H]1NC(=O)[C@@H](NC(=O)c2ncccc2O)[C@@H](C)OC(=O)[C@H](c2ccccc2)NC(=O)[C@@H]2CC(=O)[C@H](CS[C@@H]3CN4CCC3CC4)CN2C(=O)[C@H](Cc2ccc(N(C)C)cc2)N(C)C(=O)[C@@H]2CCCN2C1=O [QUINUPRISTIN] ({Picolinoyl(3-OH)}-T[dAbu]P[NMePhe(4-NMe2)][X1][Phg]; ester 1-C) | 64 (≈ 62.6 µM) | 64 (≈ 62.6 µM) | 128 (≈ 125 µM) | 128 (≈ 125 µM) | 128 (≈ 125 µM) | 128 (≈ 125 µM) | 128 | 128 | 128 | 128 | 128 (≈ 125 µM) | 128 (≈ 125 µM) | 128 (≈ 125 µM) | 128 | 128 | 128 | > 256 | > 256 | > 256 | 64 (≈ 62.6 µM) |  |
| CC[C@H]1OC(=O)[C@H](C)C(=O)[C@H](C)[C@@H](O[C@@H]2O[C@H](C)C[C@H](N(C)C)[C@H]2O)[C@](C)(OC)C[C@@H](C)C(=O)[C@H](C)[C@H]2N(CCCCn3cnc(-c4cccnc4)c3)C(=O)O[C@]12C [TELITHROMYCIN] | 32 (≈ 39.4 µM) | 32 (≈ 39.4 µM) | 8 (≈ 9.85 µM) | 8 (≈ 9.85 µM) | 8 (≈ 9.85 µM) | 8 (≈ 9.85 µM) | > 128 | > 128 | > 128 | > 128 | 4 (≈ 4.93 µM) | 4 (≈ 4.93 µM) | 4 (≈ 4.93 µM) | 4 | 4 | 4 | > 128 | > 128 | > 128 |  | MIC [23]: 32 µg/mL (≈ 39.4 µM) |
